Experimental data taken from ChEMBL document CHEMBL2407024, “Antimicrobial activity of imidazo[1,5-a]quinoxaline derivatives with pyridinium moiety” (Eur J Med Chem, 2013).
≈ marks a conversion by molar mass, not a printed value. Non-standard residues stand in square brackets, D forms with d. Residues, ends and D or L forms follow the SMILES beside them. Orn = NCCC[C@H](N)C(=O)O

Key:
[1] = system: Pseudomonas aeruginosa; experiment: Antibacterial activity against Pseudomonas aeruginosa 9027 measured every 24 hrs for 5 days by conventional dilution method; format: functional
Summary of the method: (§1)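 Broth dilution in nutrient broth, inoculum 3 × 10⁵ cfu/ml. MIC is the lowest concentration showing no growth, read visually every 24 h over 5 days. Run alongside a positive growth control and standard drug controls. Tests in duplicate, repeated twice.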

[2] = system: Trichophyton mentagrophytes; experiment: Antifungal activity against Trichophyton mentagrophytes measured every 24 hrs for 14 days by conventional dilution method; format: functional
Summary of the method: (§2)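 Dilution assay in Sabouraud dextrose broth, inoculum 2 × 10^3–4 cfu/ml. MIC is the lowest concentration with no visible growth after 14 days of incubation. Run alongside a positive growth control and standard drug controls. Tests in duplicate, repeated twice.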

[3] = system: Aspergillus niger; experiment: Antifungal activity against Aspergillus niger BKMF-1119 measured every 24 hrs for 14 days by conventional dilution method; format: functional; summary of the method: as §2
[4] = system: Staphylococcus aureus; experiment: Antibacterial activity against Staphylococcus aureus 209p measured every 24 hrs for 5 days by conventional dilution method; format: functional; summary of the method: as §1
[5] = system: Escherichia coli; experiment: Antibacterial activity against Escherichia coli F-50 measured every 24 hrs for 5 days by conventional dilution method; format: functional; summary of the method: as §1
[6] = system: Candida albicans; experiment: Antifungal activity against Candida albicans 885-653 measured every 24 hrs for 14 days by conventional dilution method; format: functional; summary of the method: as §2
[7] = system: Bacillus cereus; experiment: Antibacterial activity against Bacillus cereus 8035 measured every 24 hrs for 5 days by conventional dilution method; format: functional; summary of the method: as §1
[8] = Acute toxicity in ip dosed mouse; format: organism-based; conditions: in vivo
Summary of the method: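 Mice; each compound given at 5 dose levels, 10 animals per dose (n = 50 per compound). Animals observed for 72 h; toxicity expressed as average lethal dose (LD50) calculated from mortality across dose groups.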

[9] = system: Pseudomonas aeruginosa; experiment: Bactericidal activity against Pseudomonas aeruginosa 9027 after 4 hrs; format: functional; conditions: Pseudomonas aeruginosa, 9027, 4 h
Summary of the method: (§3)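 Tubes contained 1 mL test compound in nutrient agar, 5 to 500 per ml. Bacteria in normal saline broth (3 × 10⁵ cfu/ml, 1 mL) were added and held 4 h, then transferred onto meal-peptone agar plates and incubated at 37 °C. MBC is the dilution giving total cell death.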

[10] = system: Escherichia coli; experiment: Bactericidal activity against Escherichia coli F-50 after 4 hrs; format: functional; conditions: F-50, 4 h; summary of the method: as §3
[11] = system: Candida albicans; experiment: Fungicidal activity against Candida albicans 885-653 after 6 hrs; format: functional; conditions: 885-653, 6 h
Summary of the method: (§4)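 Tubes of test compound (5 to 500 per ml, 1 mL in nutrient agar) with fungi were incubated at 26 °C for 6 h. Inocula were then prepared in Sabouraud dextrose broth and incubated at 26 °C. The fungicidal concentration is the one giving total cell death.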

[12] = system: Staphylococcus aureus; experiment: Bactericidal activity against Staphylococcus aureus 209p after 4 hrs; format: functional; summary of the method: as §3
[13] = system: Aspergillus niger; experiment: Fungicidal activity against Aspergillus niger BKMF-1119 after 6 hrs; format: functional; conditions: BKMF-1119, 6 h; summary of the method: as §4
[14] = system: Bacillus cereus; experiment: Bactericidal activity against Bacillus cereus 8035 after 4 hrs; format: functional; conditions: Bacillus cereus, 8035, 4 h; summary of the method: as §3
[15] = system: Trichophyton mentagrophytes; experiment: Fungicidal activity against Trichophyton mentagrophytes after 6 hrs; format: functional; summary of the method: as §4

Row | MIC [1] [µg/mL] | MIC [2] [µg/mL] | MIC [3] [µg/mL] | MIC [4] [µg/mL] | MIC [5] [µg/mL] | MIC [6] [µg/mL] | MIC [7] [µg/mL] | SMILES | LD50 [8] [mg/kg] | MBC [9] [µg/mL] | MBC [10] [µg/mL] | MFC [11] [µg/mL] | MBC [12] [µg/mL] | MFC [13] [µg/mL] | MBC [14] [µg/mL] | MFC [15] [µg/mL]
1 | > 500 | > 500 | > 500 | 12.5 | > 500 | 15.6 | 62.5 | CCCCCCn1c(=O)c2c(-c3ccccc3)nc(-c3ccc[n+](Cc4cccc(C[n+]5cccc(-c6nc(-c7ccccc7)c7c(=O)n(CCCCCC)c8ccccc8n67)c5)c4)c3)n2c2ccccc21.[Br-].[Br-] | – | – | – | – | – | – | – | –
2 | > 500 | > 500 | > 500 | 125 | > 500 | 250 | > 500 | O=c1c2c(-c3ccccc3)nc3n2c2ccccc2n1CCCCCCCCCCn1c(=O)c2c(-c4ccccc4)nc(n2c2ccccc21)-c1ccc[n+](c1)Cc1cccc(c1)C[n+]1cccc-3c1.[Br-].[Br-] | – | – | – | – | – | – | – | –
3 | > 500 | 500 | > 500 | 31.3 | > 500 | 62.5 | 125 | Cn1c(=O)c2c(-c3ccccc3)nc(-c3ccc[n+](Cc4ccccc4)c3)n2c2ccccc21.[Cl-] | – | – | – | – | – | – | – | –
4 | > 500 | > 500 | > 500 | 62.5 | > 500 | > 500 | 125 | CCCn1c(=O)c2c(-c3ccccc3)nc(-c3ccc[n+](Cc4ccccc4)c3)n2c2ccccc21.[Cl-] | – | – | – | – | – | – | – | –
5 | > 500 | 500 | > 500 | 1.95 | > 500 | 3.9 | 12.5 | CCCCCCCCCn1c(=O)c2c(-c3ccccc3)nc(-c3ccc[n+](Cc4ccccc4)c3)n2c2ccccc21.[Cl-] | – | > 500 | > 500 | 500 | 50 | > 500 | > 500 | > 500
6 | > 500 | > 500 | > 500 | 500 | > 500 | > 500 | > 500 | CCCCCCCCCCCCCCCCCCn1c(=O)c2c(-c3ccccc3)nc(-c3ccc[n+](Cc4ccccc4)c3)n2c2ccccc21.[Cl-] | – | – | – | – | – | – | – | –
7 | – | 3.13 (≈ 9.08 µM) | – | – | – | 0.39 (≈ 1.13 µM) | – | Clc1ccccc1C(c1ccccc1)(c1ccccc1)n1ccnc1 [CLOTRIMAZOLE] | – | – | – | 0.39 (≈ 1.13 µM) | – | – | – | 3.13 (≈ 9.08 µM)
8 | – | – | – | – | – | – | – | CC(C)C[C@@H]1NC(=O)[C@H](CCCN)NC(=O)[C@H](C(C)C)NC(=O)[C@@H]2CCCN2C(=O)[C@@H](Cc2ccccc2)NC(=O)[C@H](CC(C)C)NC(=O)[C@H](CCCN)NC(=O)[C@H](C(C)C)NC(=O)[C@@H]2CCCN2C(=O)[C@@H](Cc2ccccc2)NC1=O [GRAMICIDIN S] (cyclo(L[dF]PV[Orn]L[dF]PV[Orn])) | 26 | – | – | – | – | – | – | –

Row | SMILES | MIC [1] [µg/mL] | MIC [2] [µg/mL] | MIC [3] [µg/mL] | MIC [4] [µg/mL] | MIC [5] [µg/mL] | MIC [6] [µg/mL] | MIC [7] [µg/mL] | LD50 [8] [mg/kg] | MBC [9] [µg/mL] | MBC [10] [µg/mL] | MFC [11] [µg/mL] | MBC [12] [µg/mL] | MFC [13] [µg/mL] | MBC [14] [µg/mL] | MFC [15] [µg/mL]
9 | CCCCCCCCCn1c(=O)c2c(-c3ccccc3)nc(-c3ccc[n+](Cc4cccc(C[n+]5cccc(-c6nc(-c7ccccc7)c7c(=O)n(CCCCCCCCC)c8ccccc8n67)c5)c4)c3)n2c2ccccc21.[Br-].[Br-] | > 500 | 500 | > 500 | 3.9 | 500 | 7.8 | 15.6 | 108 | – | – | – | – | – | – | –
10 | C[C@@H]1[C@H](O)[C@@H](C)/C=C/C=C/C=C/C=C/C=C/C=C/C=C/[C@H](O[C@@H]2O[C@H](C)[C@@H](O)[C@H](N)[C@@H]2O)C[C@@H]2O[C@](O)(C[C@@H](O)C[C@@H](O)[C@H](O)CC[C@@H](O)C[C@@H](O)CC(=O)O[C@H]1C)C[C@H](O)[C@H]2C(=O)O [AMPHOTERICIN B] | – | 3.13 (≈ 3.39 µM) | 20 (≈ 21.6 µM) | – | – | 0.97 (≈ 1.05 µM) | – | 27.7 | – | – | 50 (≈ 54.1 µM) | – | 250 (≈ 271 µM) | – | 250 (≈ 271 µM)
11 | O=C(O)c1cn(C2CC2)c2cc(N3CCNCC3)c(F)cc2c1=O [CIPROFLOXACIN] | – | – | – | 0.25 (≈ 0.754 µM) | – | – | 0.25 (≈ 0.754 µM) | – | 0.5 (≈ 1.51 µM) | 0.5 (≈ 1.51 µM) | – | 0.25 (≈ 0.754 µM) | – | 0.25 (≈ 0.754 µM) | –
12 | CCn1cc(C(=O)O)c(=O)c2cc(F)c(N3CCNCC3)cc21 [NORFLOXACIN] | 3 (≈ 9.39 µM) | – | – | 2.42 (≈ 7.58 µM) | 1.5 (≈ 4.7 µM) | – | 7.8 (≈ 24.4 µM) | – | 5 (≈ 15.7 µM) | 5 (≈ 15.7 µM) | – | 5 (≈ 15.7 µM) | – | 12.5 (≈ 39.1 µM) | –
13 | CC1COc2c(N3CCN(C)CC3)c(F)cc3c(=O)c(C(=O)O)cn1c23 (stereo unspecified) [OFLOXACIN] | 3.1 (≈ 8.58 µM) | – | – | 0.97 (≈ 2.68 µM) | – | – | 1.5 (≈ 4.15 µM) | – | – | – | – | – | – | – | –
